Screening data from PubChem.
DNA FID counter = displaces DNA intercalator in HCV helicase counter-screen. DNA fluorescent intercalator displacement, fluorescence. AID 1845. inhibition, % at 7.9 µM. 0.17% of 290,000 active; in the data active = inhibition above about 37%;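 note: 0% = vehicle and 100% = reference compound; higher means more ethidium bromide displaced from hairpin DNA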
IMP-1 inhibitor = inhibitors of Pseudomonas aeruginosa IMP-1 metallo-beta-lactamase | AID 1556 | 0.45% of 290,000 active | purified IMP-1, nitrocefin hydrolysis, epi-absorbance fluorescence | inhibition, % at 5.6 µM;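 active = inhibition above the mean plus 3 SD of all compounds in the same screening run, cut at about 4.5% in these data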;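 note: 0% = IMP-1 with DMSO and 100% = DMSO wells lacking enzyme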
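Assay system: purified recombinant IMP-1 beta-lactamase. Input: IMP-1 0.2 nM before substrate addition. Buffer or medium: Zinc- and detergent-supplemented HEPES buffer, pH 7.1. Schedule: 25 °C, 15 min preincubation, 25 min reaction. Signal: Epi-absorbance fluorescence, 480 nm excitation, 530 nm emission. Evaluation: percent inhibition from optical density relative to buffer-blank wells.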
VIM-2 inhibitor = inhibitors of Pseudomonas aeruginosa VIM-2 metallo-beta-lactamase; inhibition, % at 5.6 µM; 0.89% of 290,000 active; purified VIM-2, nitrocefin hydrolysis, epi-absorbance fluorescence; AID 1527;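 active = inhibition above the mean of all tested compounds plus 3 SD, cutoff set per screening run, cut at about 7.5% in these data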;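 note: red hydrolysis product quenches plate fluorescence so inhibitors raise well fluorescence; 0% = enzyme with DMSO and 100% = DMSO without enzyme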
NS3 helicase inh = blocks Hepatitis C virus NS3 helicase unwinding; NS3 helicase DNA unwinding, Cy5 molecular beacon fluorescence; inhibition, % at 10.9 µM; 0.56% of 290,000 active; AID 1800;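 active = inhibition above the mean of all tested compounds plus 3 SD, set per campaign, cut at about 35% in these data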;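 note: 0% = DMSO wells and 100% = thioflavine S control wells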
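Compound dosing – single dose, 10.9 µM nominal final, DMSO 0.8% final · System – NS3 helicase fragment of HCV · Buffer or medium – MOPS pH 6.5, MgCl2, DTT, Tween20, BSA · Signal – Cy5 beacon fluorescence read at start and 1 h · Also added – annealed dual-labelled DNA beacon duplex, ATP-started · Schedule – 1 h at 25 °C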
Active calls of the source: *; ! = not active in a repeat. A selection: hits, their analogues and other compounds. The true share with any hit is near 1.9%.

SMILES	DNA FID counter	IMP-1 inhibitor	VIM-2 inhibitor	NS3 helicase inh
O=C1C(C=NCCCn2ccnc2)=C(O)c2ccccc21	3.8	-2.8	1.2	8.2
COC(=O)c1ccccc1NC(=S)NC(=O)c1ccc(C)cc1	-6.2	-1.2	0.3	8.2
CSc1nc(N(C)CCO)c2sc3nc(-c4ccco4)c4c(c3c2n1)CCC4	-22.3	10.8*	1.4	19.4
CCc1cc(CNC(=O)c2ccc(OC3CCN(CCc4ccccc4)CC3)cc2)on1	19.1	13.1*	-1.5	-9.0
CCc1cc(=O)oc2c(C)c(OC(C)C(=O)NC3CC(C)(C)NC(C)(C)C3)ccc12 (configuration not stated)	29.3	1.5	8.1*	-2.6
CC(C)n1nccc1NC(=O)Nc1ccccc1	2.5	9.1*	-0.1	-3.9
CCN1CCCC1CNC(=O)C1CCN(Cc2nc(-c3cccc(Br)c3)oc2C)CC1 (configuration not stated)	39.2*	-3.6	1.3	-35.4
COC(=O)c1ccc(COc2ccc(/C=N/Nc3cccc(C(=O)O)c3)cc2)cc1	-29.7	-4.3	-3.2	0.3
COc1ccc(NC(=O)C2Cc3cc(S(=O)(=O)N4CCCCC4)ccc3N2C(C)=O)cc1Cl (configuration not stated)	-26.6	-1.4	-1.6	-28.9
COc1ccc(C2=C(CN(C)C)C(c3ccccc3)c3ccccc3O2)cc1 (configuration not stated)	46.0*!	-0.9	-1.5	-76.6
N#CC1=C(N)OC2=C(CC/C2=C\c2ccccc2Cl)C1c1ccccc1Cl (configuration not stated)	-16.5	-0.8	-0.7	25.4
CCn1nccc1C(=O)Nc1cccc(C)c1C	-1.3	17.3*	-1.4	3.3
CCOC(=O)C1CCN(S(=O)(=O)c2ccc(CN3C(=O)c4cccnc4C3=O)cc2)CC1	-30.1	-2.6	1.6	24.5
Cc1ccc2[nH]c(=O)c3cc(C(=O)NCCN4CCN(C)CC4)sc3c2c1	22.4	-0.4	11.8*	0.5
S=c1nc(-c2ccccc2)n(-c2ccccc2)[nH]1	-4.8	-0.1	9.8*	8.2
COCc1n[nH]c(=S)n1-c1cccc2ccccc12	-4.3	-3.4	8.0*	0.8
CCOC(=O)c1c(NC(=O)CSc2ncn[nH]2)sc(C(=O)NC)c1C	-10.4	-1.4	10.0*	-5.5
CCCCN(CC)CCCNC(=O)c1cn(CC)c2ccc(S(=O)(=O)N3CCc4ccccc4C3)cc2c1=O	40.6*	0.1	0.3	-65.3
CNS(=O)(=O)c1cn(CC(=O)NCc2ccc(F)cc2)cc1S(=O)(=O)NC	-3.4	-0.9	-1.2	5.2
CC(C)(C)NC(=O)Cn1c(=O)c(=O)n(Cc2ccccc2)c2ccc(Cl)cc21	-9.6	-2.8	0.8	2.8
O=C(NC1CCc2ccccc21)c1cc(COc2cncc(Cl)c2)on1 (configuration not stated)	-28.2	-4.3	-1.1	5.3
CCCc1nc2sc(C(=O)OCC)c(N)c2c2c1COC(C)(C)C2	-4.0	6.2*	-0.7	-3.8
CCOC(=O)c1ccc2[nH]c3c(c2c1)CCCC3O (configuration not stated)	-6.2	-1.9	0.5	-7.2
CC(=O)Nc1ccc(NC(=O)CN2CCN(c3ccccn3)CC2)cc1	-13.4	0.7	-0.8	11.3
COC(=O)CSc1nnc2cc(C)c3ccccc3n12	-6.6	1.5	10.0*	-5.1
SMILES	DNA FID counter	IMP-1 inhibitor	VIM-2 inhibitor	NS3 helicase inh
CCCCN(C)CCNC(=S)Nc1ccc2nc(N3CCN(CC)CC3)cc(C)c2c1	45.9*	-3.6	2.9	-6.6
CC(=O)N1N=C(C)CC1c1ccc(O)cc1 (configuration not stated)	2.7	-0.8	-1.4	-4.8
COc1ccc(/C=C/C(=O)c2ccccc2O)cc1	-8.2	-3.5	-5.4	10.7
CCOc1ccc(N2C(=O)CC(NC3CCN(C(=O)c4cccs4)CC3)C2=O)cc1 (configuration not stated)	-28.2	-2.1	-0.7	1.4
COc1cc(S(=O)(=O)NC2CCCCC2C)ccc1F (configuration not stated)	-14.8	-3.2	0.4	13.3
N#Cc1c2c(c(NCc3cccnc3)n3c1nc1ccccc13)CCC2	-9.3	-5.0	11.8*	2.8
COc1ccc2nc(N3C(=O)CC(C(C)c4ccccc4)C3=O)sc2c1 (configuration not stated)	-36.7	7.9*	3.7	9.8
COc1ccc2nc(N3C(=O)CC(Cc4ccc(C)cc4)C3=O)sc2c1 (configuration not stated)	-40.1	-3.6	-0.8	0.2
Oc1c(Br)cc(Br)cc1CNc1cnc2ccccc2c1	-5.1	14.2*	3.1	-10.3
C/C(=N/NC(=O)CNC(=O)c1ccccn1)c1cccc([N+](=O)[O-])c1	-6.6	-5.0	-2.9	1.9
CCc1cc2c(=O)n(Cc3ccco3)c(SCC(=O)NCC3CCCO3)nc2s1 (configuration not stated)	-29.8	-2.5	1.1	1.9
CSc1nc(SCC(=O)O)c2sc3nc(-c4ccccc4)c4c(c3c2n1)CCC4	-14.3	64.4*	-1.0	-1.0
CC(=O)Nc1nc(Cn2nnc(-c3ccc4c(c3)OCO4)n2)nc(N(C)C)n1	-2.6	-3.2	-3.3	-3.3
OCCNCCNCc1ccc(-c2ccccc2)cc1	20.9	-1.6	9.3*	-12.0
COc1cccc(NS(=O)(=O)c2ccc3[nH]cc(C(=O)N(C)Cc4ccco4)c(=O)c3c2)c1	-10.4	-3.3	-2.9	4.4
c1ccc(-n2cc(CN3CCCC(CN4CCCC4)C3)c(-c3ccc4c(c3)OCO4)n2)cc1 (configuration not stated)	40.5*	-3.3	-1.2	-32.5
O=C1/C(=N\S(=O)(=O)c2cccs2)C([n+]2ccccc2)=C([O-])c2ccccc21	-0.1	-1.1	-0.5	-0.5
O=c1oc2c(O)c(O)cc3c(=O)oc4c(O)c(O)cc1c4c23	4.8	6.1*	-0.2	31.5
CCc1cc(=O)oc2cc(OCC(=O)NCCCn3ccnc3)ccc12	3.6	-2.1	10.9*	3.3
COC(=O)C1=C(Nc2ccccc2NC(=O)CCCC(=O)O)CSC1	-8.9	4.5*	1.0	-0.8
CCOC(=O)Cn1nc(-c2ccccc2)c2ccccc2c1=O	2.9	5.2*	1.0	4.1
CC(=O)c1ccc(NC(=O)CC2Nc3cccc4cccc(c34)NC2=O)cc1 (configuration not stated)	-14.7	-0.9	1.6	34.5
COc1cccc2c1cc1c(=O)n(CC(=O)NCCCN3CCN(C)CC3)nc(C)n12	10.5	-1.8	10.3*	-7.3
c1ccc(-c2cc(-c3nn4c(-c5ccco5)nnc4s3)c3ccccc3n2)cc1	-9.1	-1.8	2.1	1.6
CN(C)S(=O)(=O)N(CC(=O)N1CCN(Cc2ccccc2)CC1)c1ccccc1	-16.8	-4.4	-2.6	-0.3
CC(C)OCCCn1c(=N)c(S(=O)(=O)c2ccccc2)cc2c(=O)n3ccccc3nc21	0.3	-2.6	-0.8	-0.3
Cc1cc(C)nc(N2C(=O)CC(C(C)c3ccccc3)C2=O)n1 (configuration not stated)	-3.8	9.3*	-1.0	3.2
CCN1CCCC1CN(Cc1cc2ccc(C)cc2[nH]c1=O)C(=S)Nc1ccc(OC)cc1 (configuration not stated)	-0.6	-0.9	-1.5	5.1
Cc1ccccc1NS(=O)(=O)c1ccc2[nH]cc(C(=O)N(C)Cc3ccco3)c(=O)c2c1	11.2	4.5*	1.0	12.1
